Measurements from ChEMBL document CHEMBL3407383, “Design, synthesis and biological profile of new inhibitors of multidrug resistance associated proteins carrying a polycyclic scaffold” (Eur J Med Chem, 2015).
Calls of active or inactive are those of the source. The calls are words filed in the database; no cut-off is given here.

Key:
[1] = molecular target: T1, Multidrug resistance protein 1/Multidrug resistance associated protein 1 (Homo sapiens, UniProt P33527+P08183); experiment: Inhibition of MDR1/MRP1 overexpressed in doxorubicin-resistant human HL60R cells assessed as DXR accumulation at 0.4 uM incubated for 2 hrs prior to DXR challenge measured after 2 hrs by fluorescence assay relative to control; assay type: cell-based
Summary of the method: (§1)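 HL60 and HL60R cells (2.5 × 10^5 cells/mL) preincubated 2 h with compound, then 2 h with 10 µM DXR. Washed twice in cold PBS, resuspended at 1 × 10^6 cells/mL. Anthracycline fluorescence read immediately by flow cytometry (excitation 488 nm, emission 600 nm, log scale). Mean ± SD, ≥3 independent experiments; one-way ANOVA versus HL60R.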

[2] = Cytotoxicity against human HL60 cells assessed as effect on cell cycle at 10 uM; assay type: cell-based; settings: hl-60, 10 µM
[3] = tested on: HL60R; experiment: Potentiation of doxorubicin-induced cell cycle arrest in human HL60R cells assessed as exit from mitosis at 10 uM after 48 hrs by propidium iodide staining-based flow cytometry; assay type: functional
Summary of the method: (§2)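 HL60R cells treated with compound plus 10 µM DXR for 24 and 48 h. Fixed in 70% ice-cold ethanol at -20 °C overnight, stained with PI 5 µg/mL plus DNase-free RNase A 10 µg/mL in PBS, 30 min at 37 °C in the dark. PI red fluorescence acquired on a linear scale at 600 nm by flow cytometry.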

[4] = Cytotoxicity against human HL60 cells assessed as cell viability at 10 uM by MTT assay; assay type: cell-based; settings: hl-60, 10 µM
[5] = molecular target: T2, ATP-dependent translocase ABCB1 (Homo sapiens, UniProt P08183); experiment: Reversal of human MDR1-mediated drug efflux in mouse L5178 cells using rhodamine 123 as substrate assessed as fluorescence activity ratio at 40 uM incubated for 10 mins prior to substrate addition measured after 20 mins by FACScan flow cytometry relative to control; assay type: cell-based; settings: l5178, 20 min
T2 sequence (P08183 whole entry): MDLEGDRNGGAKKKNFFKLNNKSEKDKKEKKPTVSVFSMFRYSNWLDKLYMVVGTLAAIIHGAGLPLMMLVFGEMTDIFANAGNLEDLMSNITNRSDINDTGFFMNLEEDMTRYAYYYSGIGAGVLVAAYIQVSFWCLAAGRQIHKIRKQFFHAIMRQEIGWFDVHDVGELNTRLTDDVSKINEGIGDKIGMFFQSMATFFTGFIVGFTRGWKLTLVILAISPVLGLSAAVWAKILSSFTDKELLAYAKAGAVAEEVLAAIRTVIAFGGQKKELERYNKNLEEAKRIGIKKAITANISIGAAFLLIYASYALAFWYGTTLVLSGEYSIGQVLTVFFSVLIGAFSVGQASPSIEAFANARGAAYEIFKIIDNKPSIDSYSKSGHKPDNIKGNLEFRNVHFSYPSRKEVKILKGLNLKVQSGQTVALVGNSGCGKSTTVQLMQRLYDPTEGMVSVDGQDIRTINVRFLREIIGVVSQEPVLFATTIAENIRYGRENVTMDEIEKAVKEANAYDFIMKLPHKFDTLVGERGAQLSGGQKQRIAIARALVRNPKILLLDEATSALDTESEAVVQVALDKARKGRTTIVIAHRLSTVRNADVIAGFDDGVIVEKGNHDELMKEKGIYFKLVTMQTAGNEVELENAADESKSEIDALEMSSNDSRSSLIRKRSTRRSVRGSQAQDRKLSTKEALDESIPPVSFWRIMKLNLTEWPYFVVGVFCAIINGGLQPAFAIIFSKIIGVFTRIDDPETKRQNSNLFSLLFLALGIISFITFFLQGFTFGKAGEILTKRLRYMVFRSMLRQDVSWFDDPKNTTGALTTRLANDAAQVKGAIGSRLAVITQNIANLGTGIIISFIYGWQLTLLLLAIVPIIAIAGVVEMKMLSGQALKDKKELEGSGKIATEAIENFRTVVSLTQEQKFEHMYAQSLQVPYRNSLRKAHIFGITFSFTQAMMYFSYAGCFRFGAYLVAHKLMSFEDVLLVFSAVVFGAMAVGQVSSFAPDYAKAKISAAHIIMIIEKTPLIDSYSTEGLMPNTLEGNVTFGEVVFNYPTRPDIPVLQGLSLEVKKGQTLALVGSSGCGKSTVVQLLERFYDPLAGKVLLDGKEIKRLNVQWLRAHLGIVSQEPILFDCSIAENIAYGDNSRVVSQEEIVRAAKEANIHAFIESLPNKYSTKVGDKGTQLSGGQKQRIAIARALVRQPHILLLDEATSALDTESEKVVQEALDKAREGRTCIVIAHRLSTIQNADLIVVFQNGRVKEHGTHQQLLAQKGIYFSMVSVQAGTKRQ

[6] = tested on: HL60R; experiment: Potentiation of doxorubicin-induced cell cycle arrest in human HL60R cells assessed as accumulation at G2/M phase at 10 uM after 24 hrs by propidium iodide staining-based flow cytometry; assay type: functional; summary of the method: as §2
[7] = molecular target: T1, Multidrug resistance protein 1/Multidrug resistance associated protein 1; experiment: Activity at human MDR1/MRP1 overexpressed in doxorubicin-resistant human HL60R cells assessed as ATP consumption at 10 uM after 2 hrs by luminescence assay (reference value: 6350 +/- 303 RLU); assay type: cell-based
Summary of the method: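 HL60R cells at 2.5 × 10^5 cells/mL exposed to 10 µM compound (DMSO solution) for 2 h at 37 °C, 5% CO2; washed twice in cold PBS, resuspended at 1 × 10^6 cells/mL. 1 × 10^5 cells lysed in swab by 20 s agitation; ATP read by luciferase/d-luciferin bioluminescence on a luminometer.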

[8] = tested on: HL60R; experiment: Potentiation of doxorubicin-induced cytotoxicity in human HL60R cells assessed as impairment of cell growth at 10 uM incubated for 2 hrs prior to doxorubicin challenge measured up to 24 hrs by trypan blue staining-based haemocytometry; assay type: functional
Summary of the method: (§3)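 HL60R cells seeded at 1.5 × 10^5 cells/mL; after 24 h, exposed to compound (10 µM) for 2 h, then 10 µM DXR added. Viable cells counted by Trypan Blue exclusion in a Bürker haemocytometer at 24 and 48 h. Mean ± SD, at least three independent experiments.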

[9] = tested on: HL60R; experiment: Potentiation of doxorubicin-induced cytotoxicity in human HL60R cells assessed as restart of cell growth at 10 uM incubated for 2 hrs prior to doxorubicin challenge measured after 24 hrs by trypan blue staining-based haemocytometry relative to control; assay type: functional; summary of the method: as §3
[10] = molecular target: T2, ATP-dependent translocase ABCB1; experiment: Reversal of human MDR1-mediated drug efflux in mouse L5178 cells using rhodamine 123 as substrate assessed as fluorescence activity ratio at 4 uM incubated for 10 mins prior to substrate addition measured after 20 mins by FACScan flow cytometry relative to control; assay type: cell-based; settings: l5178, 20 min
[11] = Cytotoxicity against human HL60R cells assessed as effect on cell cycle at 10 uM; assay type: cell-based
[12] = molecular target: T1, Multidrug resistance protein 1/Multidrug resistance associated protein 1; experiment: Inhibition of MDR1/MRP1 overexpressed in doxorubicin-resistant human HL60R cells assessed as DXR accumulation at 10 uM incubated for 2 hrs prior to DXR challenge measured after 2 hrs by fluorescence assay relative to control; assay type: cell-based; summary of the method: as §1
[13] = molecular target: T2, ATP-dependent translocase ABCB1; experiment: Reversal of human MDR1-mediated drug efflux in mouse L5178 cells using rhodamine 123 as substrate at 40 uM incubated for 10 mins prior to substrate addition by FACScan flow cytometry relative to verapamil; assay type: cell-based; settings: l5178, 10 min
Summary of the method: (§4)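 L5178 MDR1-transfected and parental mouse lymphoma cells at 2 × 10^6/mL in serum-free McCoy's 5A. Preincubated with compound (0.4–40 µM) for 10 min at room temperature, then rhodamine-123 (5.2 µM final) added for 20 min at 37 °C; washed twice, resuspended in PBS, read by flow cytometry. Verapamil as positive control. R = (MDR treated/MDR control)/(parental treated/parental control).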

[14] = Cytotoxicity against human HL60R cells assessed as cell viability at 10 uM by MTT assay; assay type: cell-based
[15] = Lipophilicity, log P of the compound; assay type: physicochemical; settings: octanol/water
[16] = tested on: HL60R; experiment: Potentiation of doxorubicin-induced cytotoxicity in human HL60R cells at 10 uM incubated for 2 hrs prior to doxorubicin challenge measured after 24 hrs by trypan blue staining-based haemocytometry; assay type: functional, cell-based; summary of the method: as §3
[17] = molecular target: T2, ATP-dependent translocase ABCB1; experiment: Reversal of human MDR1-mediated drug efflux in mouse L5178 cells using rhodamine 123 as substrate assessed as fluorescence activity ratio at 0.4 uM incubated for 10 mins prior to substrate addition measured after 20 mins by FACScan flow cytometry relative to control; assay type: cell-based; settings: l5178, 20 min; summary of the method: as §4
[18] = molecular target: T2, ATP-dependent translocase ABCB1; experiment: Reversal of human MDR1-mediated drug efflux in mouse L5178 cells using rhodamine 123 as substrate assessed as fluorescence activity ratio at 0.8 uM incubated for 10 mins prior to substrate addition measured after 20 mins by FACScan flow cytometry relative to control; assay type: cell-based; settings: l5178, 20 min; summary of the method: as §4
[19] = tested on: HL60R; experiment: Potentiation of doxorubicin-induced cell cycle arrest in human HL60R cells assessed as accumulation at G0/G1 phase at 10 uM after 24 hrs by propidium iodide staining-based flow cytometry; assay type: functional; summary of the method: as §2
[20] = tested on: HL60R; experiment: Potentiation of doxorubicin-induced cytotoxicity in human HL60R cells at 10 uM incubated for 2 hrs prior to doxorubicin challenge measured after 24 to 48 hrs by trypan blue staining-based haemocytometry; assay type: functional, cell-based; summary of the method: as §3
[21] = tested on: HL60R; experiment: Induction of apoptosis in human HL60R cells assessed as nuclear fragmentation at 10 uM after 48 hrs by […] staining-based fluorescence microscopy
[22] = tested on: HL60R; experiment: Induction of apoptosis in human HL60R cells assessed as chromatin condensation at 10 uM after 48 hrs by […] staining-based fluorescence microscopy; assay type: functional, cell-based
Summary of the method: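 HL60R cells co-treated 48 h with 10 µM compound plus 10 µM DXR. Cytospun onto slides (150 g, 5 min), PBS-washed, fixed in 4% paraformaldehyde, permeabilized with 0.5% Triton X-100 for 5 min at 4 °C, stained with Hoechst 0,1 mg/mL. Nuclear morphology examined by fluorescence microscopy.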

[23] = Cell cycle arrest in human HL60R cells assessed as exit from mitosis at 10 uM after 24 hrs by propidium iodide staining-based flow cytometry; assay type: functional; summary of the method: as §2
[24] = Cell cycle arrest in human HL60R cells assessed as accumulation at G2/M phase at 10 uM after 24 hrs by propidium iodide staining-based flow cytometry; assay type: functional; summary of the method: as §2

Compound	inhibition (INH) [1]	Ratio [5]	RLU [7]	Ratio [10]	inhibition (INH) [12]	logP [15]	Activity [2]	Activity [4]	Activity [6]	Activity [11]	Activity [14]	Activity [19]	Activity [20]	also measured
O=C1[C@@H]2[C@H]3c4ccccc4[C@H](c4ccccc43)[C@@H]2C(=O)N1CC#CCN1CCN(c2ccccc2)CC1	Not Active	11.52	3650	7.56	Not Active	2.54	Non-toxic	Non-toxic	Active	Non-toxic	Non-toxic	–	–	Activity [3]: inactive; Activity [8]: Active; Activity [9]: inactive; Ratio [13]: 2
CN1CCN(CC#CCN2C(=O)[C@@H]3[C@H]4c5ccccc5[C@H](c5ccccc54)[C@@H]3C2=O)CC1	Not Active	64.74	3429	9.59	Not Active	2.54	Non-toxic	Non-toxic	Active	Non-toxic	Non-toxic	–	–	Activity [3]: inactive; Activity [8]: Active; Activity [9]: inactive
COc1ccc(CCN(C)CC#CCN2C(=O)[C@@H]3[C@H]4c5ccccc5[C@H](c5ccccc54)[C@@H]3C2=O)cc1OC	Not Active	–	2612	–	–	–	Toxic	Toxic	–	Toxic	Toxic	Active	Active	–
COc1cccc2c1C(=O)c1c(O)c3c(c(O)c1C2=O)C[C@@](O)(C(=O)CO)C[C@@H]3O[C@H]1C[C@H](N)[C@H](O)[C@H](C)O1	–	–	–	–	–	–	–	–	–	–	–	–	–	Activity [21]: Active; Activity [22]: Active; Activity [23]: inactive; Activity [24]: Active

The next lines start with results.

inhibition (INH) [1]	Ratio [5]	RLU [7]	Ratio [10]	inhibition (INH) [12]	logP [15]	Compound	Activity [2]	Activity [4]	Activity [6]	Activity [11]	Activity [14]	Activity [19]	Activity [20]	also measured
Not Active	44.6	4363	6.39	Not Active	2.54	O=C1[C@@H]2[C@H]3c4ccccc4[C@H](c4ccccc43)[C@@H]2C(=O)N1CC#CCN1CCC(n2c(=O)[nH]c3ccccc32)CC1	Non-toxic	Non-toxic	Active	Non-toxic	Non-toxic	–	–	Activity [16]: Active
Not Active	33.38	4276	28.27	Active	6.3	O=C1[C@@H]2[C@H]3c4ccccc4[C@H](c4ccccc43)[C@@H]2C(=O)N1CC#CCN1CCN(C(c2ccc(F)cc2)c2ccc(F)cc2)CC1	Non-toxic	Non-toxic	–	Non-toxic	Non-toxic	Active	Active	Ratio [17]: 5.19; Ratio [18]: 8.22
Not Active	85.46	3957	54.832	Active	2.54	O=C1[C@@H]2[C@H]3c4ccccc4[C@H](c4ccccc43)[C@@H]2C(=O)N1CC#CCN1CCN(Cc2ccccc2)CC1	Non-toxic	Non-toxic	–	Non-toxic	Non-toxic	Active	Active	Ratio [17]: 2.62; Ratio [18]: 7.76; Ratio [13]: 15
–	–	–	–	Not Active	–	C#CCN1C(=O)[C@@H]2[C@H]3c4ccccc4[C@H](c4ccccc43)[C@@H]2C1=O	–	–	–	–	–	–	–	–
